Series [1] in a line: melting temperature; fluorescence melt of hairpins on a sequencing array, two-state fit, raised by 9.35 °C to match UV melts. Conditions: sodium 0.088 M. In a few lines: (§1)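 In 50 mM Na-HEPES pH 8.0 containing 25 mM NaCl, hairpins from the library on a sequenced MiSeq flow cell were imaged for Cy3 fluorescence at 2.5 °C steps up to 60 °C, with Cy3 and quencher oligos annealed. After normalisation to pre-quench Cy3 and to control constructs, two-state fits with bootstrapping gave melting temperature and folding enthalpy. Four replicates were combined by inverse-variance weighting, and fitted temperatures were shifted up by 9.35 °C to match UV melts.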

Series [2] is described as follows: folding enthalpy; higher = less favourable; fluorescence melt of hairpins on a sequencing array, two-state fit. The following applies: sodium 0.088 M. Put shortly:
as §1

The values below come from the array DNA melting data of Ke et al. (doi:10.1101/2024.01.08.574731).

Take GATCGAGGAAACCCGATC (((((.(....).))))): the Tm in series [1] was 47.8 °C. In addition, the folding enthalpy in series [2] is -33.1 kcal/mol.
On the same counts, the results for GATCGAGGACTCGATC ((((((....)))))) are 60.1 °C and -38.4 kcal/mol.
For GATCGAGGATCGATC ((((((...)))))), the Tm in series [1] came out at 59.6 °C. In addition, in series [2], the folding enthalpy was -35.4 kcal/mol.
On the same counts, the results for GATCGAGGCCTCGATC ((((((....)))))) are 62.2 °C and -49.1 kcal/mol.
On to GATCGAGGCTTCGATC ((((((....)))))), for which the Tm in series [1] was 57.9 °C. Moreover, the folding enthalpy in series [2] was -41.8 kcal/mol.
For the sequence GATCGAGTATCGATC ((((((...)))))), the Tm in series [1] was 59.6 °C. Further, the folding enthalpy in series [2] was -40.9 kcal/mol.
Consider GATCGAGTCATCGATC ((((((....)))))), for which, in series [1], the Tm came out at 60.7 °C. The folding enthalpy in series [2] is -35.4 kcal/mol.
The like results for GATCGAGTCGTCGATC ((((((....)))))) were, in that order, 54.9 °C and -35.6 kcal/mol.
The like results for GATCGAGTGCTCGATC ((((((....)))))) were, in that order, 53.8 °C and -58.9 kcal/mol.
Consider GATCGATAAATCGATC ((((((....)))))), for which the Tm in series [1] is 52.3 °C. The folding enthalpy in series [2] was -39.9 kcal/mol.
For the sequence GATCGATAGCTCGATC ((((((....)))))), the Tm in series [1] came to 49.6 °C. The folding enthalpy in series [2] was -41.9 kcal/mol.
Take GATCGATATCTCGATC ((((((....)))))): the Tm in series [1] is 51 °C. In series [2], the folding enthalpy was -36 kcal/mol.
With GATCGATCACTCGATC ((((((....)))))), the Tm in series [1] turned out to be 51.2 °C. Also, in series [2], the folding enthalpy was -41.5 kcal/mol.
The like results for GATCGATCAGTCGATC ((((((....)))))) were, in that order, 51.1 °C and -43.1 kcal/mol.
On the same counts, the results for GATCGATCCCTCGATC ((((((....)))))) are 52.8 °C and -44.1 kcal/mol.
The like results for GATCGATCGATCGATC ((((((....)))))) were, in that order, 57.1 °C and -57.6 kcal/mol.
In the case of GATCGATCTATCGATC ((((((....)))))), in series [1], the Tm was 56.3 °C. In addition, the folding enthalpy in series [2] was -42.5 kcal/mol.
The like results for GATCGATGAATCGATC ((((((....)))))) were, in that order, 55.1 °C and -41.1 kcal/mol.
For the sequence GATCGATGCATCGATC ((((((....)))))), in series [1], the Tm is 59.7 °C. Besides, the folding enthalpy in series [2] is -46.9 kcal/mol.
For GATCGATGCCTCGATC ((((((....)))))), the Tm in series [1] was found to be 52.5 °C. Moreover, the folding enthalpy in series [2] was -38.1 kcal/mol.
The like results for GATCGATGGATCGATC ((((((....)))))) were, in that order, 54.5 °C and -36.5 kcal/mol.
GATCGATGGCTCGATC ((((((....)))))): the Tm in series [1] is 50.2 °C. Besides, in series [2], the folding enthalpy was -34 kcal/mol.
GATCGATGTCTCGATC ((((((....)))))): the Tm in series [1] came to 51.5 °C. Also, in series [2], the folding enthalpy was -39 kcal/mol.
On the same counts, the results for GATCGATGTTTCGATC ((((((....)))))) are 53.5 °C and -43 kcal/mol.
As for GATCGATTCGTCGATC ((((((....)))))), in series [1], the Tm was found to be 55.1 °C. In series [2], the folding enthalpy is -41.5 kcal/mol.
In the case of GATCGATTGTTCGATC ((((((....)))))), the Tm in series [1] came to 53.1 °C. For the same sequence, the folding enthalpy in series [2] was -37.4 kcal/mol.
On the same counts, the results for GATCGATTTGTCGATC ((((((....)))))) are 55.5 °C and -41.5 kcal/mol.
As to GATCGATTTTCGATC ((((((...)))))), the Tm in series [1] worked out at 54.4 °C. In series [2], the folding enthalpy is -35.2 kcal/mol.
As to GATCGCAAATGCGATC ((((((....)))))), the Tm in series [1] stood at 68 °C. Besides, in series [2], the folding enthalpy was -40.5 kcal/mol.
GATCGCAAGCGCGATC ((((((....)))))): the Tm in series [1] was 67.8 °C. Besides, the folding enthalpy in series [2] was -31 kcal/mol.
On the same counts, the results for GATCGCAAGGGCGATC ((((((....)))))) are 68 °C and -29.3 kcal/mol.
As to GATCGCACAGGCGATC ((((((....)))))), the Tm in series [1] was 68.1 °C. Also, the folding enthalpy in series [2] was -33 kcal/mol.
GATCGCACCGCGATC ((((((...)))))): in series [1], the Tm was 69 °C. In series [2], the folding enthalpy was -34 kcal/mol.
The like results for GATCGCACTGCGATC ((((((...)))))) were, in that order, 68.3 °C and -35 kcal/mol.
The like results for GATCGCAGAAGCGATC ((((((....)))))) were, in that order, 66.9 °C and -30.8 kcal/mol.
As to GATCGCATAGGCGATC ((((((....)))))), the Tm in series [1] was found to be 68.2 °C. Besides, the folding enthalpy in series [2] was -32 kcal/mol.
Regarding GATCGCATGAGCGATC ((((((....)))))), the Tm in series [1] amounted to 69.3 °C. In series [2], the folding enthalpy is -27.4 kcal/mol.
On the same counts, the results for GATCGCCCGTGCGATC ((((((....)))))) are 64 °C and -33.7 kcal/mol.
